Experimental data published in ChEMBL document CHEMBL4270603, “Computer-aided drug discovery: Novel 3,9-disubstituted eudistomin U derivatives as potent antibacterial agents” (Eur J Med Chem, 2018).
Values after ≈ are worked out from the molar mass of the structure shown. Active and inactive are the calls of the source. The calls are words filed in the database; no cut-off is given here.

What was measured:
[1] = system: Bacillus cereus; assay: Antibacterial activity against Bacillus cereus CGMCC 1.1846 measured after 12 to 14 hrs; format: functional
Outline: (§1)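 Twofold (double) dilution method for in vitro antibacterial activity, with fosfomycin sodium, ciprofloxacin and propineb as positive controls.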

[2] = system: Staphylococcus aureus; assay: Antibacterial activity against Staphylococcus aureus CGMCC 1.8721 measured after 12 to 14 hrs; format: functional; outline: as §1
[3] = system: Staphylococcus aureus; assay: Antibacterial activity against methicillin-resistant Staphylococcus aureus ATCC 43300 measured after 12 to 14 hrs; format: functional
Outline: (§2)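 In vitro double dilution method, run alongside fosfomycin sodium, ciprofloxacin and propineb as positive controls.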

[4] = system: Ralstonia solanacearum; assay: Antibacterial activity against Ralstonia solanacearum CGMCC 1.12711 measured after 12 to 14 hrs; format: functional; outline: as §2
[5] = system: Ralstonia solanacearum; assay: Potency index, ratio of propineb MIC to test compound MIC for Ralstonia solanacearum CGMCC 1.12711; format: functional
[6] = system: Staphylococcus aureus; assay: Potency index, ratio of ciprofloxacin MIC to test compound MIC for methicillin-resistant Staphylococcus aureus ATCC 43300; format: functional
[7] = system: Calf thymus DNA; assay: Binding affinity to calf thymus DNA by isothermal titration calorimetric method; format: nucleic-acid assay, Bos taurus
Outline: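 DNA was titrated with compound by isothermal titration calorimetry at 298 K. Heat flow was recorded over time, and thermodynamic constants were obtained by fitting to an independent binding model.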

[8] = system: Bacillus cereus; assay: Potency index, ratio of ciprofloxacin MIC to test compound MIC for Bacillus cereus CGMCC 1.1846; format: functional
[9] = system: Staphylococcus aureus; assay: Induction of morphological changes in Staphylococcus aureus assessed as appearance of rough cell surface at 1.5625 micromol/l after 1 hr by scanning electron microscopic analysis; format: functional, organism-based
Outline: (§3)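 Cell-surface morphology of compound-treated S. aureus was imaged by scanning electron microscopy and compared with an untreated blank group.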

[10] = system: Staphylococcus aureus; assay: Induction of morphological changes in Staphylococcus aureus assessed as disruption of cell membrane at 0.5 MIC after 1 hr by transmission electron microscopic analysis; format: functional, organism-based; conditions: 0.5 M
Outline: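 S. aureus cells were exposed to compound for 1 h, then imaged by transmission electron microscopy for cell-membrane boundary integrity, with untreated cells as the comparison.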

[11] = system: Staphylococcus aureus; assay: Induction of morphological changes in Staphylococcus aureus assessed as appearance of irregular cell surface at 1.5625 micromol/l after 1 hr by scanning electron microscopic analysis; format: functional, organism-based; outline: as §3
[12] = system: Staphylococcus aureus; assay: Bactericidal activity against Staphylococcus aureus assessed as disruption of bacterial membrane at 1.5625 micromol/l after 1 hr by Hoechst/propidium iodide staining based fluorescence microscopic analysis; format: functional, organism-based
Outline: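 S. aureus cells were incubated with compound for 1 h, then dual-stained with Hoechst and propidium iodide and imaged by fluorescence microscopy, with untreated cells as the control. Hoechst enters intact cells and gives blue fluorescence. PI gives red fluorescence only when the membrane is disrupted. Blue, red and merged channels were compared.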

O=C(O)c1cn(C2CC2)c2cc(N3CCNCC3)c(F)cc2c1=O [CIPROFLOXACIN]
MIC [1]: 6.25 µM (≈ 2.07 µg/mL) | MIC [2]: 3.12 µM (≈ 1.04 µg/mL) | MIC [3]: 12.5 µM (≈ 4.14 µg/mL) | MIC [4]: 3.12 µM (≈ 1.04 µg/mL)

OCc1cc2c3ccccc3n(Cc3ccccc3)c2c(-c2c[nH]c3ccccc23)n1
MIC [1]: 12.5 µM (≈ 5.04 µg/mL) | MIC [2]: 12.5 µM (≈ 5.04 µg/mL) | MIC [3]: 100 µM (≈ 40.3 µg/mL) | MIC [4]: 12.5 µM (≈ 5.04 µg/mL)

OCc1cc2c3ccccc3n(Cc3ccc(Br)cc3)c2c(-c2c[nH]c3ccccc23)n1
Ratio [5]: 16 | Ratio [6]: 4 | MIC [1]: 3.12 µM (≈ 1.51 µg/mL) | MIC [2]: 3.12 µM (≈ 1.51 µg/mL) | Kd [7]: 553 nM | Ka ([7]; Bos taurus): 1.81 ×10⁶ /M | Ratio [8]: 2 | Activity [9]: Active | MIC [3]: 3.12 µM (≈ 1.51 µg/mL) | Activity [10]: Active | Activity [11]: Active | Activity [12]: Active | MIC [4]: 1.56 µM (≈ 0.754 µg/mL)

OCc1cc2c3ccccc3n(Cc3ccc(F)cc3)c2c(-c2c[nH]c3ccccc23)n1
Ratio [6]: 4 | MIC [1]: 3.12 µM (≈ 1.32 µg/mL) | MIC [2]: 6.25 µM (≈ 2.63 µg/mL) | Ratio [8]: 2 | MIC [3]: 3.12 µM (≈ 1.32 µg/mL) | MIC [4]: 6.25 µM (≈ 2.63 µg/mL)

COC(=O)c1cc2c3ccccc3n(Cc3ccc(Cl)cc3)c2c(-c2cn(C(C)=O)c3ccccc23)n1
MIC [1]: > 100 µM | MIC [2]: > 100 µM | MIC [3]: > 100 µM | MIC [4]: > 100 µM

OCc1cc2c3ccccc3n(Cc3cccc(F)c3)c2c(-c2c[nH]c3ccccc23)n1
MIC [1]: 50 µM (≈ 21.1 µg/mL) | MIC [2]: 25 µM (≈ 10.5 µg/mL) | MIC [3]: > 100 µM | MIC [4]: 50 µM (≈ 21.1 µg/mL)

COC(=O)c1cc2c3ccccc3n(Cc3ccccc3C(F)(F)F)c2c(-c2cn(C(C)=O)c3ccccc23)n1
MIC [1]: > 100 µM | MIC [2]: > 100 µM | MIC [3]: > 100 µM | MIC [4]: > 100 µM

OCc1cc2c3ccccc3n(Cc3ccccc3Br)c2c(-c2c[nH]c3ccccc23)n1
MIC [1]: 25 µM (≈ 12.1 µg/mL) | MIC [2]: 12.5 µM (≈ 6.03 µg/mL) | MIC [3]: > 100 µM | MIC [4]: 50 µM (≈ 24.1 µg/mL)

OCc1cc2c3ccccc3n(Cc3ccccc3F)c2c(-c2c[nH]c3ccccc23)n1
MIC [1]: 50 µM (≈ 21.1 µg/mL) | MIC [2]: 25 µM (≈ 10.5 µg/mL) | MIC [3]: > 100 µM | MIC [4]: 25 µM (≈ 10.5 µg/mL)

COC(=O)c1cc2c3ccccc3n(Cc3ccc(Br)cc3)c2c(-c2cn(C(C)=O)c3ccccc23)n1
MIC [1]: > 100 µM | MIC [2]: > 100 µM | MIC [3]: > 100 µM | MIC [4]: > 100 µM

COC(=O)c1cc2c3ccccc3n(Cc3ccccc3)c2c(-c2cn(C(C)=O)c3ccccc23)n1
MIC [1]: > 100 µM | MIC [2]: > 100 µM | MIC [3]: > 100 µM | MIC [4]: > 100 µM

COC(=O)c1cc2c3ccccc3n(Cc3cccc(Cl)c3)c2c(-c2cn(C(C)=O)c3ccccc23)n1
MIC [1]: > 100 µM | MIC [2]: > 100 µM | MIC [3]: > 100 µM | MIC [4]: > 100 µM

OCc1cc2c3ccccc3n(Cc3ccccc3C(F)(F)F)c2c(-c2c[nH]c3ccccc23)n1
MIC [1]: 50 µM (≈ 23.6 µg/mL) | MIC [2]: 50 µM (≈ 23.6 µg/mL) | MIC [3]: 100 µM (≈ 47.1 µg/mL) | MIC [4]: 50 µM (≈ 23.6 µg/mL)

COC(=O)c1cc2c3ccccc3n(Cc3ccccc3Br)c2c(-c2cn(C(C)=O)c3ccccc23)n1
MIC [1]: > 100 µM | MIC [2]: > 100 µM | MIC [3]: > 100 µM | MIC [4]: > 100 µM

COC(=O)c1cc2c3ccccc3n(Cc3ccc(C(F)(F)F)cc3)c2c(-c2cn(C(C)=O)c3ccccc23)n1
MIC [1]: > 100 µM | MIC [2]: > 100 µM | MIC [3]: > 100 µM | MIC [4]: > 100 µM

OCc1cc2c3ccccc3n(Cc3cccc(C(F)(F)F)c3)c2c(-c2c[nH]c3ccccc23)n1
MIC [1]: 3.12 µM (≈ 1.47 µg/mL) | MIC [2]: 3.12 µM (≈ 1.47 µg/mL) | Ratio [8]: 2 | MIC [3]: 12.5 µM (≈ 5.89 µg/mL) | MIC [4]: 3.12 µM (≈ 1.47 µg/mL)

COC(=O)c1cc2c3ccccc3n(Cc3ccccc3F)c2c(-c2cn(C(C)=O)c3ccccc23)n1
MIC [1]: > 100 µM | MIC [2]: > 100 µM | MIC [3]: > 100 µM | MIC [4]: > 100 µM

OCc1cc2c3ccccc3n(Cc3ccc(C(F)(F)F)cc3)c2c(-c2c[nH]c3ccccc23)n1
MIC [1]: 25 µM (≈ 11.8 µg/mL) | MIC [2]: 25 µM (≈ 11.8 µg/mL) | MIC [3]: 25 µM (≈ 11.8 µg/mL) | MIC [4]: 25 µM (≈ 11.8 µg/mL)

COC(=O)c1cc2c([nH]c3ccccc32)c(-c2cn(C(C)=O)c3ccccc23)n1
MIC [1]: > 100 µM | MIC [2]: > 100 µM | MIC [3]: > 100 µM | MIC [4]: > 100 µM

Cc1cccc(Cn2c3ccccc3c3cc(CO)nc(-c4c[nH]c5ccccc45)c32)c1
MIC [1]: 3.12 µM (≈ 1.3 µg/mL) | MIC [2]: 3.12 µM (≈ 1.3 µg/mL) | Ratio [8]: 2 | MIC [3]: 100 µM (≈ 41.8 µg/mL) | MIC [4]: 3.12 µM (≈ 1.3 µg/mL)

COC(=O)c1cc2c3ccccc3n(Cc3cccc(Br)c3)c2c(-c2cn(C(C)=O)c3ccccc23)n1
MIC [1]: > 100 µM | MIC [2]: > 100 µM | MIC [3]: > 100 µM | MIC [4]: > 100 µM

COC(=O)c1cc2c3ccccc3n(Cc3cccc(F)c3)c2c(-c2cn(C(C)=O)c3ccccc23)n1
MIC [1]: > 100 µM | MIC [2]: > 100 µM | MIC [3]: > 100 µM | MIC [4]: > 100 µM

OCc1cc2c3ccccc3n(Cc3cccc(Cl)c3)c2c(-c2c[nH]c3ccccc23)n1
MIC [1]: 25 µM (≈ 10.9 µg/mL) | MIC [2]: 25 µM (≈ 10.9 µg/mL) | MIC [3]: > 100 µM | MIC [4]: 50 µM (≈ 21.9 µg/mL)

COC(=O)c1cc2c3ccccc3n(Cc3cccc(C)c3)c2c(-c2cn(C(C)=O)c3ccccc23)n1
MIC [1]: > 100 µM | MIC [2]: > 100 µM | MIC [3]: > 100 µM | MIC [4]: > 100 µM

Cc1ccc(Cn2c3ccccc3c3cc(CO)nc(-c4c[nH]c5ccccc45)c32)cc1
MIC [1]: 25 µM (≈ 10.4 µg/mL) | MIC [2]: 25 µM (≈ 10.4 µg/mL) | MIC [3]: 25 µM (≈ 10.4 µg/mL) | MIC [4]: 12.5 µM (≈ 5.22 µg/mL)

COC(=O)c1cc2c3ccccc3n(Cc3ccc(F)cc3)c2c(-c2cn(C(C)=O)c3ccccc23)n1
MIC [1]: > 100 µM | MIC [2]: > 100 µM | MIC [3]: > 100 µM | MIC [4]: > 100 µM

COC(=O)c1cc2c3ccccc3n(Cc3ccccc3Cl)c2c(-c2cn(C(C)=O)c3ccccc23)n1
MIC [1]: > 100 µM | MIC [2]: 100 µM (≈ 50.8 µg/mL) | MIC [3]: > 100 µM | MIC [4]: > 100 µM

COC(=O)c1cc2c3ccccc3n(Cc3ccc(C)cc3)c2c(-c2cn(C(C)=O)c3ccccc23)n1
MIC [1]: > 100 µM | MIC [2]: > 100 µM | MIC [3]: > 100 µM | MIC [4]: > 100 µM

COC(=O)c1cc2c3ccccc3n(Cc3ccccc3C)c2c(-c2cn(C(C)=O)c3ccccc23)n1
MIC [1]: 100 µM (≈ 48.8 µg/mL) | MIC [2]: > 100 µM | MIC [3]: > 100 µM | MIC [4]: > 100 µM

Cc1ccccc1Cn1c2ccccc2c2cc(CO)nc(-c3c[nH]c4ccccc34)c21
MIC [1]: 50 µM (≈ 20.9 µg/mL) | MIC [2]: 25 µM (≈ 10.4 µg/mL) | MIC [3]: > 100 µM | MIC [4]: 12.5 µM (≈ 5.22 µg/mL)

OCc1cc2c3ccccc3n(Cc3ccc(Cl)cc3)c2c(-c2c[nH]c3ccccc23)n1
MIC [1]: 12.5 µM (≈ 5.47 µg/mL) | MIC [2]: 25 µM (≈ 10.9 µg/mL) | MIC [3]: 50 µM (≈ 21.9 µg/mL) | MIC [4]: 12.5 µM (≈ 5.47 µg/mL)

OCc1cc2c3ccccc3n(Cc3ccccc3Cl)c2c(-c2c[nH]c3ccccc23)n1
MIC [1]: 50 µM (≈ 21.9 µg/mL) | MIC [2]: 25 µM (≈ 10.9 µg/mL) | MIC [3]: > 100 µM | MIC [4]: 25 µM (≈ 10.9 µg/mL)

OCc1cc2c3ccccc3n(Cc3cccc(Br)c3)c2c(-c2c[nH]c3ccccc23)n1
MIC [1]: 25 µM (≈ 12.1 µg/mL) | MIC [2]: 25 µM (≈ 12.1 µg/mL) | MIC [3]: > 100 µM | MIC [4]: 25 µM (≈ 12.1 µg/mL)

COC(=O)c1cc2c3ccccc3n(Cc3cccc(C(F)(F)F)c3)c2c(-c2cn(C(C)=O)c3ccccc23)n1
MIC [1]: > 100 µM | MIC [2]: > 100 µM | MIC [3]: > 100 µM | MIC [4]: > 100 µM

C[C@@H]1O[C@@H]1P(=O)(O)O [PHOSPHOMYCIN DISODIUM]
MIC [1]: 25 µM | MIC [2]: 100 µM | MIC [3]: 50 µM | MIC [4]: 50 µM
